Test results reported in ChEMBL document CHEMBL2163344, “Immunomodulatory properties of novel nucleotide oligomerization domain 2 (nod2) agonistic desmuramyldipeptides” (J Med Chem, 2012).
Active and inactive are the calls of the source. The rule behind the calls is not given here.

What was measured:
Type in all cases: functional, cell-based
PBMC [1] = test: Immunomodulatory activity in human PBMCs assessed as increase in PMA/ionomycin-induced IL6 release at 20 uM by multiplexed cytokine assay; details: TDE = time-dependent effect
Method in brief: (§1)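 Ficoll-isolated human PBMC, 1 × 10^6 cells per well, treated with 20 μM compound (DMSO ≤0.1%) plus PMA 3.33 ng/mL and ionomycin 500 nM for 18 h at 37 °C, 5% CO2. Cell-free supernatant cytokines measured by CBA human inflammatory kit on a flow cytometer against recombinant standards. Reported as % of PMA/ionomycin-only release; duplicates, three experiments, three donors.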

PBMC [2] = test: Immunomodulatory activity in human PBMCs assessed as increase in PMA/ionomycin-induced IL8 release at 0.2 to 200 uM incubated for 18 hrs by multiplexed cytokine assay
Method in brief: (§2)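 Human PBMC stimulated with PMA 3.33 ng/mL and ionomycin 500 nM plus compound at 0.2, 2, 20 or 200 μM for 18 h. Supernatant cytokines quantified by cytometric bead array. Compared with PMA/ionomycin-only cells; two independent experiments in duplicate, two donors, mean ± SD.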

PBMC [3] = test: Immunomodulatory activity in human PBMCs assessed as increase in PMA/ionomycin-induced IL8 release at 20 uM incubated for 4 to 40 hrs by multiplexed cytokine assay
Method in brief: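 PBMC time course: 20 μM compound with PMA 3.33 ng/mL and ionomycin 500 nM. Supernatants collected at 4, 18 and 40 h and cytokines read by cytometric bead array. Compared with PMA/ionomycin-only control; two independent experiments in duplicate, two donors.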

PBMC [4] = test: Immunomodulatory activity in human PBMCs assessed as increase in PMA/ionomycin-induced IL-12p70 release incubated for 18 hrs by multiplexed cytokine assay
PBMC [5] = test: Immunomodulatory activity in human PBMCs assessed as increase in PMA/ionomycin-induced IL-1beta release at 20 uM by multiplexed cytokine assay; details: TDE = time-dependent effect; method in brief: as §1
PBMC [6] = test: Immunomodulatory activity in human PBMCs assessed as increase in PMA/ionomycin-induced IL10 release at 0.2 to 200 uM incubated for 18 hrs by multiplexed cytokine assay; method in brief: as §2
PBMC [7] = test: Immunomodulatory activity in human PBMCs assessed as reduction in PMA/ionomycin-induced TNFalpha release at 20 uM incubated for 18 hrs by multiplexed cytokine assay; method in brief: as §1

| Structure (SMILES) | Activity (PBMC [1]) | Activity (PBMC [2]) | Activity (PBMC [3]) | Activity (PBMC [4]) | Activity (PBMC [5]) | Activity (PBMC [6]) | Activity (PBMC [7]) |
| --- | --- | --- | --- | --- | --- | --- | --- |
| CCOC(=O)CC[C@@H](NC(=O)[C@H](C)NC(=O)CNC(=O)c1cc2ccccc2[nH]1)C(=O)OCC | tde | inactive | inactive | Dose-dependent effect | tde | inactive |  |
| CCCCOC(=O)[C@@H](CCC(N)=O)NC(=O)[C@H](C)NC(=O)[C@@H](C)O[C@H]1[C@H](O)[C@@H](CO)OC(O)[C@@H]1NC(C)=O (stereo partly drawn) [MURABUTIDE] | tde | inactive | inactive | Dose-dependent effect | tde | inactive |  |
| CCOC(=O)CC[C@@H](NC(=O)[C@H](C)NC(=O)CNC(=O)c1cc2ccccc2[nH]1)C(N)=O |  |  |  |  |  |  | Active |
